Reference: ChEMBL document CHEMBL6182834, “Dual EGFR and telomerase inhibitory potential of new triazole tethered Schiff bases endowed with apoptosis: design, synthesis, and biological assessments” (RSC Med Chem, 2025)

How the values were obtained:
[1] = Cytotoxicity against HSF cells assessed as growth inhibition at 100 ug/mL incubated for 48 hrs by SRB assay relative to control; type: toxicity, cell-based; details: human, at 100 µg/mL, read-out: GI
Outline: (§1)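 SRB assay: cells seeded at 3×10^3/well, allowed 24 h to attach, then exposed to 100 µg/mL for 48 h, three wells per concentration, DMSO 1% v/v vehicle control. Cells fixed with 20% trichloroacetic acid and stained with 0.4% SRB, then OD read at 570 nm. Survival fraction taken as treated OD/control OD.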

A-375 [2] = test: Antiproliferative activity against human A-375 cells assessed as growth inhibition at 100 ug/mL incubated for 48 hrs by SRB assay relative to control; type: functional; details: read-out: GI; outline: as §1
Huh-7 = test: Antiproliferative activity against human Huh-7 cells assessed as growth inhibition at 100 ug/mL incubated for 48 hrs by SRB assay relative to control; type: functional; details: read-out: GI; outline: as §1
MDA-MB-468 = test: Antiproliferative activity against human MDA-MB-468 cells assessed as growth inhibition at 100 ug/mL incubated for 48 hrs by SRB assay relative to control; type: functional; details: read-out: GI; outline: as §1
Caco-2 = test: Antiproliferative activity against human Caco-2 cells assessed as growth inhibition at 100 ug/mL incubated for 48 hrs by SRB assay relative to control; type: functional; details: read-out: GI; outline: as §1
FaDu = test: Antiproliferative activity against human FaDu cells assessed as growth inhibition at 100 ug/mL incubated for 48 hrs by SRB assay relative to control; type: functional; details: read-out: GI; outline: as §1
MG-63 = test: Antiproliferative activity against human MG-63 cells assessed as growth inhibition at 100 ug/mL incubated for 48 hrs by SRB assay relative to control; type: functional; details: read-out: GI; outline: as §1
HeLa = test: Antiproliferative activity against human HeLa cells assessed as growth inhibition at 100 ug/mL incubated for 48 hrs by SRB assay relative to control; type: functional; details: read-out: GI; outline: as §1
MCF7 = test: Antiproliferative activity against human MCF7 cells assessed as growth inhibition at 100 ug/mL incubated for 48 hrs by SRB assay relative to control; type: functional; details: read-out: GI; outline: as §1
HCT-116 [3] = test: Antiproliferative activity against human HCT-116 cells assessed as growth inhibition at 100 ug/mL incubated for 48 hrs by SRB assay relative to control; type: functional; details: read-out: GI; outline: as §1
HepG2 [4] = test: Antiproliferative activity against human HepG2 cells assessed as growth inhibition at 100 ug/mL incubated for 48 hrs by SRB assay relative to control; type: functional; details: read-out: GI; outline: as §1
[5] = Antiproliferative activity against human HNO 97 cell line assessed as growth inhibition at 100 ug/mL incubated for 48 hrs by SRB assay relative to control; type: functional; details: read-out: GI; outline: as §1
[6] = Cytotoxicity against human oral epithelial cells (OEC) assessed as growth inhibition at 100 ug/mL incubated for 48 hrs by SRB assay relative to control; type: toxicity, cell-based, Oral epithelial cell; details: at 100 µg/mL, read-out: GI; outline: as §1
HCT-116 [7] = test: Cytotoxicity against human HCT-116 cells assessed as inhibition of cell growth incubated for 48 hrs by SRB assay; type: functional, cell-based; details: HCT-116, 48 h
Outline: (§2)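 Cells plated at 3×10^3/well and left 24 h to attach. Treated at 12.5, 25, 50 and 62.5 µg/mL for 48 h, three wells per concentration, with DMSO (1% v/v) vehicle control. Fixed with 20% TCA, stained with 0.4% SRB, OD read at 570 nm. Survival fraction = treated OD/control OD. IC50 from sigmoidal dose-response curve fitting.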

[8] = Cytotoxicity against human HNO 97 cell line assessed as inhibition of cell growth incubated for 48 hrs by SRB assay; type: functional, cell-based; details: HNO 97, 48 h; outline: as §2
A-375 [9] = test: Cytotoxicity against human A-375 cells assessed as inhibition of cell growth incubated for 48 hrs by SRB assay; type: functional, cell-based; details: A-375, 48 h; outline: as §2
HepG2 [10] = test: Cytotoxicity against human HepG2 cells assessed as inhibition of cell growth incubated for 48 hrs by SRB assay; type: functional, cell-based; details: HepG2, 48 h; outline: as §2

Structure (SMILES)	inhibition at 48 h, 100 ug/mL [1]	inhibition of growth at 100 µg/mL (A-375 [2])	inhibition of growth at 100 µg/mL (Huh-7)	inhibition of growth at 100 µg/mL (MDA-MB-468)	inhibition of growth at 100 µg/mL (Caco-2)	inhibition of growth at 100 µg/mL (FaDu)	inhibition of growth at 100 µg/mL (MG-63)	inhibition of growth at 100 µg/mL (HeLa)	inhibition of growth at 100 µg/mL (MCF7)	inhibition of growth at 100 µg/mL (HCT-116 [3])	inhibition of growth at 100 µg/mL (HepG2 [4])	inhibition of growth at 100 µg/mL [5]	inhibition at 48 h, 100 ug/mL [6]	IC50 (HCT-116 [7])	IC50 [8]	IC50 (A-375 [9])	IC50 (HepG2 [10])
COc1cccc(/C=N/NC(=O)c2nnn(-c3ccc([N+](=O)[O-])cc3)c2C)c1OC	19%	75%	56%	56%	32%	56%	44%	52%	63%	56%	56%	54%	36%				
COc1cc(/C=N/NC(=O)c2nnn(-c3ccc(Br)cc3)c2C)cc(OC)c1OC	51%	60%	75%	76%	64%	73%	67%	60%	72%	82%	76%	68%	52%				
Cc1c(C(=O)N/N=C/c2ccccc2)nnn1-c1ccc(Br)cc1	4%	72%	67%	65%	37%	83%	75%	79%	87%	87%	72%	89%	23%	16.9 µM			
COc1cc(/C=N/NC(=O)c2nnn(-c3ccc([N+](=O)[O-])cc3)c2C)cc(OC)c1OC	28%	50%	74%	70%	60%	70%	40%	29%	49%	35%	44%	68%	39%				
COc1cccc(/C=N/NC(=O)c2nnn(-c3ccc(F)cc3)c2C)c1OC	9%	71%	68%	52%	36%	70%	42%	45%	78%	64%	49%	69%	13%				
COc1ccc(/C=N/NC(=O)c2nnn(-c3ccc(F)cc3)c2C)cc1OC	21%	82%	65%	65%	49%	89%	84%	78%	87%	81%	81%	84%	33%				
COc1cccc2c1C(=O)c1c(O)c3c(c(O)c1C2=O)C[C@@](O)(C(=O)CO)C[C@@H]3O[C@H]1C[C@H](N)[C@H](O)[C@H](C)O1 [DOXORUBICIN]	42%	52%	63%	73%	71%	61%	51%	76%	69%	76%	72%	59%	41%	10.5 µM	9.01 µM	14.5 µM	11 µM
COc1cc(/C=N/NC(=O)c2nnn(-c3ccc(Cl)cc3)c2C)cc(OC)c1OC	34%	63%	78%	59%	53%	69%	38%	42%	50%	64%	43%	74%	25%				
COc1ccc(/C=N/NC(=O)c2nnn(-c3ccc(Br)cc3)c2C)cc1OC	20%	77%	53%	54%	40%	69%	42%	65%	86%	63%	59%	86%	28%				
COc1cccc(/C=N/NC(=O)c2nnn(-c3ccc(Br)cc3)c2C)c1OC	35%	73%	70%	63%	47%	79%	63%	68%	60%	69%	69%	77%	19%				
COc1cc(/C=N/NC(=O)c2nnn(-c3ccc(F)cc3)c2C)cc(OC)c1OC	38%	85%	75%	72%	58%	72%	63%	56%	68%	73%	79%	79%	32%	18.8 µM	15.7 µM	13.2 µM	35.7 µM
Cc1c(C(=O)N/N=C/c2ccccc2)nnn1-c1ccc(F)cc1	14%	42%	37%	44%	20%	70%	68%	52%	80%	74%	54%	74%	16%				
